Wee1 degr inh = Wee1 degradation inhibitors, primary screen, cell-based, HeLa, Wee1K328M-luciferase, luminescence. reporter increase, % at 5 µM. HeLa Luc-Wee1K328M stability; 100% = proteasome inhibitor MG132 effect. 220,000 tested, 1.2% active;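 active means activation above the mean of all tested compounds plus 3 SD, set per screening run, cut at about 8.8% in these data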;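 further: cells exposed to compound for 20 h before luminescence read; 0% = DMSO alone and 100% = MG132 at 30 µM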
NPY-Y2 PAM-ag = NPY-Y2 potentiators or agonists, primary screen, cell-based | activation, % at 3.6 µM | 220,000 tested, 0.45% active | AID 1359, 2008 | cells expressing NPY-Y2, potentiator/agonist read-out | Neuropeptide Y receptor type 2 (Homo sapiens), P49146; in the data active means activation above about 27%;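 further: cells stimulated with NPY near EC25 plus isoproterenol at EC100; 0% = vehicle plus submaximal agonist and 100% = vehicle plus saturating agonist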
Target sequence (P49146 whole entry, looked up): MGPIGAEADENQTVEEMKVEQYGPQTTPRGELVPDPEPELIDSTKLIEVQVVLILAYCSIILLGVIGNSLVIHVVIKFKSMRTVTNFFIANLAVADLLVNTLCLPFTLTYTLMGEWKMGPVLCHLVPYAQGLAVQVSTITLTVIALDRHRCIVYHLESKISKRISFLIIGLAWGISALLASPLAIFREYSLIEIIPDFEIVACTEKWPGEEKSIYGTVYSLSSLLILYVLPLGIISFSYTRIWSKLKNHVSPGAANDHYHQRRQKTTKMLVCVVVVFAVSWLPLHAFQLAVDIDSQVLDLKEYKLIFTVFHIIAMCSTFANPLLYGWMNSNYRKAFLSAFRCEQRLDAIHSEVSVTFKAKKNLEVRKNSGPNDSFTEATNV
NPY-Y2 antag = NPY-Y2 receptor antagonists, primary screen, cell-based. Neuropeptide Y receptor type 2 (Homo sapiens), P49146. NPY-Y2 expressing cells, antagonist mode. 140,000 tested, 0.99% active. inhibition, % at 2.7 µM; in the data active means inhibition above about 17%;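 further: 0% = vehicle with agonist challenge and 100% = reference antagonist with challenge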
NPY-Y1 antag = NPY-Y1 receptor antagonists, primary screen, cell-based; inhibition, % at 3.6 µM; HEK293-CNG Y1 cells, membrane potential fluorescence; NPY at EC95, then isoproterenol; 200,000 tested, 1% active; AID 1040, 2008;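 active means inhibition above the campaign mean inhibition of all tested compounds plus 3 SD, cut at about 20% in these data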;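 further: 0% = DMSO wells given NPY plus isoproterenol and 100% = isoproterenol alone without NPY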
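Assay system: HEK293 cells with Y1 receptor plus CNG channel | Probe or stimulus: NPY (25 nM), isoproterenol (1 µM), Ro 20-1724 (25 µM) | Timing: Compound incubation 1 h at room temperature, readout 45 min post-stimulation | Measured by: Membrane-potential fluorescent dye readout | Benchmarks: High control isoproterenol alone, low control NPY with isoproterenol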
NPY-Y1 PAM-ag = NPY-Y1 receptor potentiators or agonists, primary screen, cell-based; 220,000 tested, 0.37% active; NPY-Y1 expressing cells, potentiator/agonist activation; activation, % at 3.6 µM; in the data active means activation above about 33%, passing the limit was not always enough;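 further: cells stimulated with NPY at EC10 then isoproterenol at EC100; 0% = low agonist plus stimulus and 100% = saturating agonist plus stimulus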
Hsp70 activator = Hsp70 transcriptional activators, primary screen, cell-based, HeLa, Hsp70 promoter luciferase, luminescence, 10 µM; HeLa Hsp70 promoter luciferase reporter; scaled: vehicle 0, proteasome-inhibitor control 100%; activation, % at 10 µM; 200,000 tested, 0.04% active;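 active means activation above the mean across all tested compounds plus 3 SD, cutoff set per campaign, cut at about 5.5% in these data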;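 further: 100% = MG132 at 30 µM as the positive control and 0% = DMSO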
Numbers without * were called inactive; nt = no result given. The list is not random: actives were taken first. Their share in the collection is about 3%.

SMILES	Wee1 degr inh	NPY-Y2 PAM-ag	NPY-Y2 antag	NPY-Y1 antag	NPY-Y1 PAM-ag	Hsp70 activator
CC(C)CCNC(=O)COC(=O)c1cc(Br)c(Br)s1	-2	-9	nt	10	-9	0
C=CCN(c1ccc(C(=O)Nc2ccc(C)c(C)c2)cc1)S(C)(=O)=O	0	8	0	-1	5	0
O=C(CCCn1c(=O)[nH]c2ccsc2c1=O)N1CCN(c2ccccn2)CC1	11*	-21	-1	5	-4	0
COc1ccccc1-n1c(-c2ccccc2)c[nH]c1=S	3	5	nt	-2	2	0
CC1(C)CC2CC(C)(CN2C(=O)COC(=O)CNC(=O)c2ccc(Cl)c(Cl)c2)C1 (stereo not given)	11*	-2	4	1	21	0
Cc1[nH]c2ccccc2c1/C=N/Nc1ccc([N+](=O)[O-])cc1	1	56*	-9	-15	65*	0
O=S(=O)(c1ccccc1)c1cnc(-c2ccccc2)nc1N1CCCCC1	5	-13	nt	2	-19	-1
N#C/C(=C(/O)COC(=O)c1ccc(O)cc1)c1nc2ccccc2[nH]1	8.9*	-37	nt	nt	7	nt
Cn1cc(-c2nnc(-c3ccccc3)o2)c2ccccc21	10*	-4	4	1	-2	0
COc1ccc(N2CCN(S(=O)(=O)/C=C/c3ccccc3)CC2)cc1	9.3*	-1	9	2	-19	0
Cc1cc(-c2ccco2)n(-c2ccccc2)n1	-4	101*	3	-15	105*	0
Cc1cc(-c2n[nH]c(=S)n2CC(C)C)cs1	11*	-1	7	-2	-6	0
O=[N+]([O-])c1ccc2[nH]nc(-c3ccccc3)c2c1	8.9*	6	-2	-7	13	0
Cc1ccccc1NC(=S)N(C)Cc1cccs1	-3	101*	-1	-17	104*	0
CCC(C)(C)n1nnnc1C(c1ccc(C)cc1)N1CCC(C)CC1 (stereo not given)	-1	-9	20*	39*	-17	0
O=C(Cn1nc(-c2ccc(N3CCOCC3)c([N+](=O)[O-])c2)c2ccccc2c1=O)N1CCCCC1	-2	-35	57*	25*	-14	0
CCOC(=O)COc1cc(N)c(Cl)cc1Cl	13*	1	nt	2	1	0
CCOC(=O)C1=C(C)N=C2SC(C(=O)OC)=CC(=O)N2C1c1ccc(OC)cc1 (stereo not given)	0	-11	nt	-2	-9	0
Cc1nn(-c2ccccc2)c(C)c1/C=N/NC(=O)CSc1nnc(SCc2ccc(Cl)cc2)s1	1	2	6	-1	17	0
Cc1ccc(S(=O)(=O)/N=C(/Nc2nc(C)cc(C)n2)N2CCOCC2)cc1	-2	-6	-3	25*	0	0
CSc1nc2ccccc2n1CC(=O)Nc1cc(C(F)(F)F)ccc1N1CCOCC1	-1	0	23*	24*	-3	0
S=C(N/N=C/c1ccccc1Cl)Nc1ccccc1	0	-15	5	10	-34	0
O=C(COc1ccccc1-c1ccccc1)NCCN1C(=O)S/C(=C\c2cccnc2)C1=O	4	-7	8	1	-3	0
COC(=O)c1ccc(COc2ncnc3sccc23)cc1	1	-10	nt	1	-11	0
O=C(NC1CCCC1)C(c1ccc(F)cc1)N(Cc1ccccc1Cl)C(=O)CCl (stereo not given)	-3	-4	-1	8	24	0
SMILES	Wee1 degr inh	NPY-Y2 PAM-ag	NPY-Y2 antag	NPY-Y1 antag	NPY-Y1 PAM-ag	Hsp70 activator
FCCCOc1ccc(CN2CCN(c3ccccc3F)CC2)cc1	3	-8	nt	5	-23	0
COC(=O)CNC(c1ccccc1)c1cc(Cl)ccc1NC(=O)c1cccc(Cl)c1 (stereo not given)	-2	-24	28*	34*	-33	0
CC1CCN(CCCOc2ccc(OCc3ccccc3)cc2)CC1	0	-11	22*	24*	-42	1
COC(=O)N/N=C1/C/C(=N\NC(=O)OC)c2ccccc21	-1	12	nt	-5	2	0
CN1CCc2c(sc3c2C(=O)NC(c2cccs2)N3)C1 (stereo not given)	-1	2	-1	-9	-3	0
O=[N+]([O-])c1cc(Br)cc(C=Nc2ccc3c(c2)OCO3)c1O	9.7*	-5	nt	nt	2	nt
N#Cc1nc(COc2ccccc2Cl)oc1N1CCCCCC1	6	0	12	2	10	0
COC(=O)C1=C(C)N(c2ccc(OC)cc2)C(C)=C(C(=O)OC)C1c1ccccc1	-3	-10	nt	nt	-26	nt
CCN(CC)c1ccc(NS(=O)(=O)c2ccc(OC)cc2)cc1	-4	6	nt	0	17	0
COC(=O)Cn1c(CCS(=O)(=O)c2ccc(C)c(C)c2)nc2ccccc21	-2	-2	1	7	-3	0
CC(C)n1c(NCc2cccs2)nc2ccccc21	8.8*	23	0	7	21	0
Cc1ccccc1Cn1c(=N)n(CC(O)c2ccco2)c2ccccc21 (stereo not given)	-2	-7	23*	25*	-21	0
O=C(NCc1ccccc1)NCc1cccs1	0	-4	nt	-8	-3	0
COc1ccc(-c2c(C)nc(N)nc2-c2ccc(OCc3ccc(C)cc3)cc2O)cc1OC	0	4	1	9	3	-1
COc1cc(OC)cc(C(=O)NCCOC23CC4CC(CC(C4)C2)C3)c1	9.4*	2	nt	-2	11	0
Cc1ccc(NC(=O)N2CCN(C/C=C/c3ccccc3)CC2)cc1	0	-18	nt	-3	-5	0
Cc1noc(C)c1CSc1nc2ccccc2n1C	-1	6	-1	4	11	0
CCN(CC)C(=S)Nc1ccc2nc3n(c(=O)c2c1)CCCCC3	2	-17	nt	-2	-9	-1
Cc1cc(C)n(-c2nnc(C)n2/N=C/c2ccccc2O)n1	9.3*	-8	1	3	5	0

High-throughput results: PubChem, The Scripps Research Institute Molecular Screening Center
